# Screening results as filed in PubChem.
# A selection: hits, their analogues and other compounds. The true share with any hit is near 1%.
# PDI inh: inhibitors of human PDI, primary screen, biochemical, turbidity, single point, plate reader | PDI insulin aggregation turbidity, A650, 90 min | inhibition, % at 10 µM | hit rate 0.052% among 350,000 | AID 588391, 2011;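 active = mean inhibition across replicates of 30% or more, whatever share of single replicates reach that level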
# Target sequence (P07237 whole entry, looked up): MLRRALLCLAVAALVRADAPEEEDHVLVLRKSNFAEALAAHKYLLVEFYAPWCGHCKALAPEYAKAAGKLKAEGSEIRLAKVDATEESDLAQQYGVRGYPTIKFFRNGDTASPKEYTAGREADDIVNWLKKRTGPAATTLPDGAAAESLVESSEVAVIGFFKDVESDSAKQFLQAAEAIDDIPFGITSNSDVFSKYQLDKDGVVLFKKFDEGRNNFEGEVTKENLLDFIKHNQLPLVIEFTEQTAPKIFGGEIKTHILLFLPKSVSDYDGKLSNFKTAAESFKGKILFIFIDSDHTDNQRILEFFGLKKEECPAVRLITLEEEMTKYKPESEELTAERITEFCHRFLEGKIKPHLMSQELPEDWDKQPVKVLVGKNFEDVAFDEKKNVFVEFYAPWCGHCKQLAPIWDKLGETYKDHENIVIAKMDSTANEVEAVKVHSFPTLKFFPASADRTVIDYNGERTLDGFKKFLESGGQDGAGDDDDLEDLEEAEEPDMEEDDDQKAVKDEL
# CAL PDZ FP-1: CAL PDZ peptide-binding inhibitors, primary screen, biochemical, fluorescence polarization, Cer-tagged CAL PDZ, HTS; hit rate 0.02% among 330,000; inhibition, % at 20 µM; AID 504414, 2011; purified CAL PDZ, TMR-peptide fluorescence polarization, 1 h; Golgi-associated PDZ and coiled-coil motif-containing protein (Homo sapiens), Q9HD26;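 active = highest replicate inhibition of at least 40%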;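 also: plate controls were DMSO neutral control wells for no effect and unlabeled competitor peptide control wells for full effect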
#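 Test system: purified CerCALP PDZ construct; Compound dosing: one concentration, 20 µM compound; Also added: TMR-labelled reporter peptide T*-PRC34 bound in PDZ groove; Read-out: inhibition from polarization loss; Controls: unlabelled peptide and DMSO controls; Signal: FP readout, S and P plane fluorescence; Incubation: 1 h at RT.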
# CAL PDZ FP-2: untagged CAL PDZ binding inhibitors, primary screen, biochemical, fluorescence polarization, HTS | Golgi-associated PDZ and coiled-coil motif-containing protein (Homo sapiens), Q9HD26 | purified CAL PDZ, TMR-peptide fluorescence polarization, 1 h | inhibition, % at 24.9 µM | hit rate 0.92% among 300,000 | AID 602252, 2012;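 active = mean inhibition of at least 30% with at least half of replicates also reaching 30%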;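 also: 0% = DMSO neutral control and 100% = excess unlabeled competitor peptide PRC23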
# RAD54 inh: inhibitors of human RAD54 branch migration, primary screen, biochemical, fluorescence, single point. DNA repair and recombination protein RAD54-like (Homo sapiens), Q92698. RAD54 Holliday junction branch migration, FAM/BHQ fluorescence. inhibition, % at 10.4 µM. hit rate 0.14% among 360,000;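 active = mean normalized replicate activity at least 40 and at least half of replicates scoring 40 or more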;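 also: 0% = median of neutral control wells and 100% = median of positive control wells; inhibitors cause a drop in the FAM fluorescence signal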
# RAD52 anneal inh: RAD52 DNA annealing inhibitors, primary screen, biochemical, FRET, single point, set 2 | DNA repair protein RAD52 homolog (Homo sapiens), P43351 | recombinant RAD52 DNA annealing, FRET fluorescence | inhibition, % at 18.7 µM | hit rate 0.46% among 360,000;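 active = every replicate showing at least 50% inhibition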
# ERp5 inh: inhibitors of ERp5-driven insulin aggregation, primary screen, biochemical, turbidity, absorbance 650 nm, single point; hit rate 0.05% among 350,000; 90 min; Protein disulfide-isomerase A6 (Homo sapiens), Q15084; inhibition, % at 9.99 µM;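 active = mean replicate inhibition above about 25%, with every replicate also reaching it, limit read from the data, passing the limit was not always enough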
# Active calls of the source: *; . = no result shown.
SMILES,PDI inh,CAL PDZ FP-1,CAL PDZ FP-2,RAD54 inh,RAD52 anneal inh,ERp5 inh
COCC(=O)Nc1ccc2c(c1)OC[C@H](C)N(CC1CCCCC1)C[C@@H](C)[C@@H](OC)CN(C)C2=O,.,.,.,6,10,0
CC1CC(C)CN(C(=O)CCn2c(=O)oc3ccccc32)C1 (centres undefined),-9,14,45*,-3,-8,4
CCCCN1C(N)=NC[C@@H]1Cc1ccc(O)cc1,13,-1,-4,-6,-4,0
Cc1ccc(CSc2ccc(S(=O)(=O)N3CCCC3)cn2)cc1,0,-1,71*,5,-19,6
COc1ccc(CC(NC(C)=O)C(=O)NC2CCN(C(=O)c3ccc([N+](=O)[O-])cc3)CC2)cc1OC (centres undefined),3,16,77*,6,-17,1
COc1cccc(S(=O)(=O)N[C@H]2C=C[C@H](CC(=O)NCc3ccncc3)O[C@H]2CO)c1,.,.,.,.,-7,-5
O=C(Nc1ccc(Nc2ccccc2)cc1)c1cccc(F)c1,-4,0,1,-10,-8,1
FC(F)Oc1ccc(NC(=S)NCc2nc3ccccc3[nH]2)cc1,-5,-2,41*,.,-5,-1
O=C(C[C@H]1CC[C@@H](NC(=O)Nc2cc(F)ccc2F)[C@H](CO)O1)NCc1ccncn1,.,.,.,-4,3,-7
C[C@H]1CN([C@@H](C)CO)C(=O)c2cc(NC(=O)c3ccncc3)ccc2O[C@H]1CN(C)Cc1ccc2c(c1)OCO2,.,.,.,.,12,3
COc1ccc(N(C(=O)c2csnn2)C(C(=O)NC2CCCC2)c2cccs2)cc1 (centres undefined),-3,0,44*,-1,-18,7
COc1cccc(NC(=O)Nc2ccc3c(c2)OC[C@H](C)NC[C@@H](C)[C@@H](OC)CN(C)C3=O)c1,.,.,.,-6,74*,11
CCOc1ccc(NC(=O)CCN2CCN(c3ccccc3)CC2)cc1,-4,-3,-6,13,.,.
Cc1cccc(C(=O)OC(C)C(=O)N2CCc3ccccc3C2)c1C (centres undefined),-6,-1,52*,-1,0,7
CCOc1ccc(S(=O)(=O)N2Cc3ccccc3CC2C(=O)O)cc1 (centres undefined),-1,1,51*,-3,-7,-1
CO[C@@H]1CN(C)C(=O)c2cc(NC(=O)C3CC3)ccc2OC[C@H](C)N(C(=O)c2ccncc2)C[C@H]1C,.,.,.,4,18,-5
COc1ccccc1OCCSc1nc2ccccc2n1CC(N)=O,-2,.,59*,-4,-9,5
C=CCN(C(=O)c1csnn1)C(C(=O)NCc1ccccc1)c1ccccc1F (centres undefined),4,0,-4,1,-7,1
O=C(C[C@H]1CC[C@H](NC(=O)c2ccc3c(c2)OCO3)[C@H](CO)O1)NCc1ccc(Cl)cc1,.,.,.,-1,0,-2
CCOC(=O)c1cc(-c2csc(N/N=C/c3ccccc3Cl)n2)on1,-2,1,-1,.,-21,3
COc1ccc(CN(C)C[C@H]2OCCCC[C@@H](C)Oc3ccc(NC(=O)Nc4cccc5ccccc45)cc3C(=O)N([C@H](C)CO)C[C@H]2C)cc1,.,.,.,-2,6,1
O=[N+]([O-])c1ccc(Oc2cccnc2)c([N+](=O)[O-])c1,-5,-1,37*,.,-8,4
Cc1ccccc1/C=C/c1nc2ccccc2c(=O)n1Cc1ccccc1,-7,-2,5,.,.,.
CNC[C@@H]1Oc2ccc(NS(=O)(=O)c3ccc(F)cc3)cc2CC(=O)N([C@@H](C)CO)C[C@@H]1C,.,.,.,2,24,-2
O=S(=O)(c1cc(F)ccc1F)N1CCN(c2ncccn2)CC1,34*,-1,-6,0,-2,-2
SMILES,PDI inh,CAL PDZ FP-1,CAL PDZ FP-2,RAD54 inh,RAD52 anneal inh,ERp5 inh
O=C(Nc1ccc(Cl)c(S(=O)(=O)N2CCCC2)c1)c1nn(CCO)c(=O)c2ccccc12,-2,-3,39*,-10,-76,5
COc1ccc(NC(=O)Nc2ccc3c(c2)C(=O)N([C@H](C)CO)C[C@@H](C)[C@H](CN(C)S(=O)(=O)c2cn(C)cn2)O3)cc1,.,.,.,2,9,1
O=c1c(OC2OC(CO)C(O)C(O)C2O)c(-c2ccc(O)c(O)c2)oc2cc(O)cc(O)c12 (centres undefined),54*,-2,-10,14,1,2
Cc1ccccc1S(=O)(=O)N1CCCCN2[C@H](CO)[C@H](c3ccc(-c4ccccc4)cc3)[C@H]2C1,.,.,.,5,73*,-2
COC(=O)[C@H]1[C@H](CO)[C@H]2Cn3c(ccc(-c4ccc(F)cc4)c3=O)[C@H]2N1C(=O)C1CCC1,.,.,.,-14,10,-3
C[C@@H]1CN([C@@H](C)CO)C(=O)c2cc(NC(=O)Nc3ccc(F)cc3)ccc2O[C@@H](C)CCCCO[C@H]1CN(C)C(=O)CCCN(C)C,.,.,.,9,51*,-3
COc1ccc(C)cc1-n1c(SCC(=O)Nc2cc(C)on2)nc2sc(C)c(C)c2c1=O,4,.,81*,-3,.,.
C=CCOc1ccc2ccccc2c1/C=N/O,-4,-2,-5,.,.,.
Cc1n[nH]c(C)c1CCN(C)Cc1cn(C)nc1-c1ccc2c(c1)OCCO2,-4,0,102*,-2,-29,4
CN(C)C(=O)CSc1nc2cc(S(=O)(=O)N3CCOCC3)ccc2o1,4,0,90*,11,-8,1
O=C(N/N=C/c1cc(Br)ccc1O)c1ccncc1,0,.,113*,-10,-7,1
O=C(C[C@@H]1CC[C@H]2[C@@H](COC[C@@H](O)CN2Cc2nccs2)O1)NCc1ccc(F)cc1,.,.,.,-2,4,-1
COc1ccc(C(=O)NCC(=O)NCc2ccncc2)cc1,6,-3,124*,-5,-11,-1
O=C(CSc1nccc(-c2cccs2)n1)Nc1cccc(Cl)c1Cl,-2,0,51*,.,-3,4
OCCN1CCN(c2cc(-c3ccc(CO)cc3)nc3ccnn23)CC1,-1,.,.,8,13,1
CCCCNC(=O)CCn1c(=O)c2cccn2c2ccc(F)cc21,-8,-2,-7,-9,-20,3
